Test results: ChEMBL document CHEMBL1147825, “2H-benzimidazole 1,3-dioxide derivatives: a new family of water-soluble anti-trypanosomatid agents” (J Med Chem, 2006)

The molecules below were run on Trypanosoma cruzi (assay: Antitrypanosomatid activity against Trypanosoma cruzi Tulahuen 2 epimastigote form at 25 uM). Settings: read-out: GI.
Assay type: functional
Outline: (§1)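 Tulahuen 2 epimastigotes in BHI-tryptose plus 5% FCS at 28°C, inoculated at 1×10^6 cells/mL with compound (25 or 100 µM) from DMSO stock, final DMSO ≤0.4%. Growth over 5 days followed by A600; %GI computed from day-0 and day-5 absorbances of treated vs compound-free control cultures; mean of three experiments.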
With `O=[N+]([O-])c1ccc2c(c1)[n+]([O-])c1n2CCSC1` the inhibition of growth at 25 µM was 0%.
`O=[N+]([O-])c1ccc2c(c1)[n+]([O-])c1n2CCCC1` was tested, and the inhibition of growth at 25 µM was 0%.
`Cc1n(O)c2ccc(Cl)cc2[n+]1[O-]` was tested, and the inhibition of growth at 25 µM was 0%.
In the case of `CCOC(=O)COn1c(C)[n+]([O-])c2ccccc21`, the inhibition of growth at 25 µM is reported as 1%.
Molecule `Cc1n(O)c2ccc(Br)cc2[n+]1[O-]` has an inhibition of growth at 25 µM of 0%.
`CCCCCOn1c(C)[n+]([O-])c2ccccc21` showed an inhibition of growth at 25 µM of 0%.
In the case of `O=C(Cn1ccnc1[N+](=O)[O-])NCc1ccccc1` [BENZNIDAZOLE], the inhibition of growth at 25 µM is reported as 92%.
For `Cc1n(O)c2ccc(/C=C/c3ccccc3)cc2[n+]1[O-]`, the inhibition of growth at 25 µM was 19%.
In the case of `CC1CS(=O)(=O)CCN1/N=C/c1ccc([N+](=O)[O-])o1` (stereo not drawn) [NIFURTIMOX], the inhibition of growth at 25 µM is reported as 93%.
Work on `CCOC(=O)COn1c(C)[n+]([O-])c2cc(C)ccc21` yielded an inhibition of growth at 25 µM of 25%.
Work on `O=[N+]([O-])c1ccc2c(c1)[n+]([O-])c1n2CCC1` yielded an inhibition of growth at 25 µM of 0%.
`CCCCCCNC(=O)N/N=C/c1ccc2c(c1)=[N+]([O-])C(C)(C)[N+]=2[O-]` was tested, and the inhibition of growth at 25 µM was 69%.
`O=[N+]([O-])c1ccc2c(c1)[n+]([O-])c1n2CCOC1` showed an inhibition of growth at 25 µM of 0%.

Each molecule was assayed on Trypanosoma cruzi (assay: Antitrypanosomatid activity against Trypanosoma cruzi Tulahuen 2 epimastigote form at 100 uM). Settings: read-out: GI.
Assay type: functional
Outline: as §1
For `Cc1n(O)c2ccc(Cl)cc2[n+]1[O-]`, the inhibition of growth at 100 µM was 8%.
With `CCOC(=O)COn1c(C)[n+]([O-])c2ccccc21` the inhibition of growth at 100 µM was 12%.
`Cc1n(O)c2ccc(Br)cc2[n+]1[O-]` gave an inhibition of growth at 100 µM of 18%.
Molecule `CCCCCOn1c(C)[n+]([O-])c2ccccc21` has an inhibition of growth at 100 µM of 57%.
For `Cc1n(O)c2ccc(/C=C/c3ccccc3)cc2[n+]1[O-]`, the inhibition of growth at 100 µM was 15%.
`CCOC(=O)COn1c(C)[n+]([O-])c2cc(C)ccc21` gave an inhibition of growth at 100 µM of 15%.

What follows are molecules tested on Trypanosoma cruzi (assay: Antitrypanosomatid activity against Trypanosoma cruzi Tulahuen 2 epimastigote form). Settings: not given.
Assay type: functional, organism-based
Outline: (§2)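 Epimastigotes grown at 28°C in BHI-tryptose with 5% fetal calf serum; 5-day stationary-phase cells inoculated at 1×10^6 cells/mL with compound added from DMSO stock (final DMSO ≤0.4%; control contains 0.4% DMSO). Growth followed by A600; at day 5 absorbance related to control across increasing concentrations; IC50 taken as concentration reducing absorbance ratio to 50%.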
`O=C(Cn1ccnc1[N+](=O)[O-])NCc1ccccc1` [BENZNIDAZOLE] was tested, and the IC50 was 8.5 µM.

Each molecule was assayed on Trypanosoma cruzi (assay: Antitrypanosomatid activity against Trypanosoma cruzi CL Brener epimastigote form). Settings: not given.
Assay type: functional, organism-based
Outline: as §2
`O=C(Cn1ccnc1[N+](=O)[O-])NCc1ccccc1` [BENZNIDAZOLE] gave an IC50 of 3.4 µM.

Each molecule was assayed on Trypanosoma cruzi (assay: Trypanocidal activity against Trypanosoma cruzi CL Brener trypomastigote form in mouse blood at 250 ug/mL). Settings: not given.
Assay type: functional
Outline: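 Trypomastigotes taken from infected mouse blood; compound in DMSO diluted with PBS to 250 µg/mL, mixed with blood containing 10^6 parasites at 90/10 ratio, incubated 24 h at 4°C. Parasites counted by the Brener method under microscope; gentian violet positive and PBS negative controls.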
Work on `CN(C)c1ccc(C(=C2C=CC(=[N+](C)C)C=C2)c2ccc(N(C)C)cc2)cc1.[Cl-]` [GENTIAN VIOLET] yielded an Activity of 100%.
Molecule `CCCCOC(=O)c1[nH]c2ccc([N+](=O)[O-])cc2[n+]1[O-]` has an Activity of 0%.
